ChEMBL document CHEMBL1124388, “Cardiotonic agents. 1-Methyl-7-(4-pyridyl)-5,6,7,8-tetrahydro-3 (2H)-isoquinolinones and related compounds. Synthesis and activity” (J Med Chem, 1989)
Activity calls are given as the source filed them. The rule behind the calls is not given here.

Target: Phosphodiesterase 3 (Canis familiaris)
Assay: Inhibition of canine Phosphodiesterase III (PDE 3)
Conditions: not given

SMILES | IC50 [µM]
CC(=O)c1c(O)nc(C)c2c1CCC(c1ccncc1)C2 (centres undefined) | 1.5

Test system: Canis familiaris
Assay: Positive inotropic effects in the propranolol induced heart failure model in the dog; Inactive at 10 mg/kg.
Type: functional, organism-based
Design: dose 10 mg/kg
Conditions: Canis lupus familiaris
Outline: (§1)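 Pentobarbital-anesthetized (30 mg/kg iv) mongrel dogs, 8–12 kg, either sex. Heart failure induced by propranolol, 4 mg/kg iv bolus then 0.1 mg/kg/min infusion. About 20 min later, compound given cumulatively into the femoral vein, one dose-response curve per animal. LV dp/dt max read by electronic differentiator. ED100 is the dose restoring pre-propranolol LV dp/dt max, taken from log dose-response. Highest dose tested 10 mg/kg. Three experiments unless stated.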

SMILES | ED100
Cc1nc(O)c(C#N)c2c1CC(C(C)(C)C)CC2 (centres undefined) | inactive
COCc1ccc(C2CCc3c(C#N)c(O)nc(C)c3C2)cc1 (centres undefined) | inactive
Cc1c(C#N)c(O)nc2c1CCCC2 | inactive
Cc1c(C#N)c(O)nc2c1CC(C)CC2 (centres undefined) | inactive
Cc1nc(O)c(C(=O)c2ccccc2)c2c1CC(c1ccncc1)CC2 (centres undefined) | inactive
CCCC(=O)c1c(O)nc(C)c2c1CCC(c1ccncc1)C2 (centres undefined) | inactive
Cc1nc(O)c(C=O)c2c1CC(c1ccncc1)CC2 (centres undefined) | inactive
COC1CCc2nc(O)c(C#N)c(C)c2C1 (centres undefined) | inactive
CCCCOC1CCc2c(C#N)c(O)nc(C)c2C1 (centres undefined) | inactive
Cc1nc(O)c(C#N)c2c1CC(c1ccc(CN(C)C)cc1)CC2 (centres undefined) | inactive
CCCc1nc(O)c(C#N)c2c1CCCC2 | inactive
Cc1c2c(c(C#N)c(=O)n1C)CCC(C)C2 (centres undefined) | inactive
CC(=O)c1c(O)nc2c(c1C)CC(c1ccncc1)CC2 (centres undefined) | inactive
Cc1c(C#N)c(O)nc2c1CC(c1ccncc1)CC2 (centres undefined) | inactive
Cc1nc(O)c(C#N)c2c1CC(c1ccc(N(C)C)cc1)CC2 (centres undefined) | inactive
Cc1nc(O)c(C#N)c2c1CCC(c1ccncc1)C2 (centres undefined) | inactive
N#Cc1c(O)ncc2c1CCCC2 | inactive
Cc1nc(O)c(C(N)=O)c2c1CC(c1ccncc1)CC2 (centres undefined) | inactive
CCCCc1nc(O)c(C(C)=O)c2c1CC(c1ccncc1)CC2 (centres undefined) | inactive

Species on record: Canis familiaris
Assay: Positive inotropic effects in the propranolol induced heart failure model in the dog.
Type: functional, Canis lupus familiaris
Conditions: not given
Outline: as §1

SMILES | ED100 [mg/kg]
CCc1nc(O)c(C(C)=O)c2c1CC(c1ccncc1)CC2 (centres undefined) | 0.3
CC(=O)c1c(O)nc(C)c2c1CCC(c1ccncc1)C2 (centres undefined) | 0.1
Cc1nc(O)c(C#N)c2c1CC(c1ccncc1)CC2 (centres undefined) | 0.1
CCC(=O)c1c(O)nc(C)c2c1CCC(c1ccncc1)C2 (centres undefined) | 4
Cc1nc(O)c(C#N)c2c1CCCC2 | 3
Cc1nc(O)c(C#N)c2c1CC(c1cccnc1)CC2 (centres undefined) | 0.1
CCC1CCc2c(C#N)c(O)nc(C)c2C1 (centres undefined) | 1
Cc1nc(O)c(C#N)c2c1C(C)CCC2 (centres undefined) | 3
CCc1c(O)nc(C)c2c1CCC(c1ccncc1)C2 (centres undefined) | 0.02
Cc1nc(O)c(C#N)c2c1CC(C)CC2 (centres undefined) | 0.3
Cc1nc(O)c(N)c2c1CC(c1ccncc1)CC2 (centres undefined) | 0.2
COc1ccc(C2CCc3c(C#N)c(O)nc(C)c3C2)cc1 (centres undefined) | 0.3
Cc1nc(O)c(C#N)c2c1CC(c1ccccn1)CC2 (centres undefined) | 0.3
Cc1[nH]c(=O)c(C#N)cc1-c1ccncc1 [MILRINONE] | 0.1
Cc1nc(O)c([N+](=O)[O-])c2c1CC(c1ccncc1)CC2 (centres undefined) | 0.1
Cc1nc(O)c(C#N)c2c1CCCC2C (centres undefined) | 2
COC1CCc2c(C#N)c(O)nc(C)c2C1 (centres undefined) | 1
Cc1nc(O)c(C#N)c2c1CC(c1ccccc1)CC2 (centres undefined) | 0.1
CCCc1c(O)nc(C)c2c1CCC(c1ccncc1)C2 (centres undefined) | 0.3
Cc1nc(O)c(C#N)c2c1CCC(C)C2 (centres undefined) | 1
Cc1nc(O)c(C)c2c1CC(c1ccncc1)CC2 (centres undefined) | 2
Cc1nc(O)cc2c1CC(c1ccncc1)CC2 (centres undefined) | 0.3

Target: Phosphodiesterase 1 (Canis familiaris)
Assay: Inhibition of canine Phosphodiesterase 1(PDE 1)
Conditions: not given

SMILES | IC50 [µM]
CC(=O)c1c(O)nc(C)c2c1CCC(c1ccncc1)C2 (centres undefined) | 409

Species on record: Canis lupus familiaris
Assay: Relative inhibition of canine PDE1 and PDE 3
Conditions: not given

SMILES | Ratio
CC(=O)c1c(O)nc(C)c2c1CCC(c1ccncc1)C2 (centres undefined) | 273
